The nature of assay [1]: Growth inhibition of human MCF10A cells after 72 hrs by CellTiter-Blue assay. The class given is cell-based. Conditions: MCF-10A. The gist of the method: (§1)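 CellTiter-Blue viability assay after 72 h exposure to test compound. IC50 (μM) reported as the mean of triplicates with standard deviation. Some values are approximate owing to low solubility in medium.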
Background: Resazurin is reduced to fluorescent resorufin, in cell work by metabolically active cells.

A further assay concerns MDA-MB-231. Kind of assay: Growth inhibition of human MDA-MB-231 cells after 72 hrs by CellTiter-Blue assay. The class given is functional, cell-based. Conditions: MDA-MB-231, 72 h. The gist of the method: as §1
The subject of the next assay is MCF7. Kind of assay: Growth inhibition of human MCF7 cells after 72 hrs by CellTiter-Blue assay. The class given is functional, cell-based. Conditions: MCF7, 72 h. The method, boiled down:
as §1

What is called IC50 is the point on the concentration scale where inhibition reaches its midpoint. A high value points to a need for much substance.

Where a name gives a salt, the structure may show the parent alone. Peptide text beside a SMILES is read from it. * marks the point of attachment. Cbz = O=C(OCc1ccccc1)*

In assay [1], `COc1cccc2c1C(=O)c1c(O)c3c(c(O)c1C2=O)C[C@@](O)(C(=O)CO)C[C@@H]3O[C@H]1C[C@H](N)[C@H](O)[C@H](C)O1` [DOXORUBICIN HYDROCHLORIDE] registered an IC50 of 1110 nM.
Take `CC(C)C[C@@H](C=O)NC(=O)[C@H](CC(C)C)NC(=O)[C@H](CC(C)C)NC(=O)OCc1ccccc1` [MG-132] (Cbz-Leu-Leu-Leu-aldehyde): the results for the IC50 (with MDA-MB-231; in assay [1]; in the assay with MCF7) were 180 nM, 290 nM and 130 nM, respectively.
